# Measured values from ChEMBL document CHEMBL4396943, “The tetrahydroxanthone-dimer phomoxanthone A is a strong inducer of apoptosis in cisplatin-resistant solid cancer cells” (Bioorg Med Chem, 2019).
# The source made the active and inactive calls. The calls are words filed in the database; no cut-off is given here.
# Key:
# A2780 [1] = experiment: Antiproliferative activity against human A2780 cells assessed as reduction in cell viability incubated for 72 hrs by MTT assay; format: functional, cell-based; settings: A2780, 72 h
# Method in brief: (§1)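 Cells seeded overnight in 96-well plates, then exposed to increasing concentrations (compound dissolved in DMSO, diluted in medium) for the stated time. MTT (5 mg/ml in PBS) added for 15 min, formazan dissolved in DMSO, absorbance read at 544 nm minus 690 nm background. IC50 = concentration giving 50% signal decrease. At least three independent experiments in triplicate.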
# MDA-MB-231 = experiment: Antiproliferative activity against human MDA-MB-231 cells assessed as reduction in cell viability incubated for 72 hrs by MTT assay; format: functional, cell-based; settings: MDA-MB-231, 72 h; method in brief: as §1
# KYSE-510 [2] = experiment: Antiproliferative activity against human KYSE-510 cells assessed as reduction in cell viability incubated for 72 hrs by MTT assay; format: functional, cell-based; settings: KYSE-510, 72 h; method in brief: as §1
# J82 [3] = experiment: Antiproliferative activity against human J82 cells assessed as reduction in cell viability incubated for 72 hrs by MTT assay; format: functional, cell-based; settings: J82, 72 h; method in brief: as §1
# HCT-116 = experiment: Antiproliferative activity against human HCT116 cells assessed as reduction in cell viability incubated for 72 hrs by MTT assay; format: functional, cell-based; settings: HCT-116, 72 h; method in brief: as §1
# A2780cisR [4] = experiment: Potency index, ratio of cisplatin IC50 to compound IC50 for antiproliferative activity in human A2780cisR cells assessed as reduction in cell viability incubated for 72 hrs by MTT assay; format: functional
# Method in brief: (§2)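 Cells seeded in 96-well plates overnight, exposed 72 h to increasing concentrations. MTT (5 mg/ml) added for 15 min, formazan dissolved in DMSO, absorbance read at 544 nm with 690 nm background subtracted. IC50 is the concentration reducing signal by 50%. Three independent experiments in triplicate. CisR sublines made by weekly intermittent cisplatin exposure for 24–30 weeks.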
# KYSE-510 [5] = experiment: Potency index, ratio of cisplatin IC50 to compound IC50 for antiproliferative activity in human KYSE-510 cells assessed as reduction in cell viability incubated for 72 hrs by MTT assay; format: functional; method in brief: as §2
# J82 [6] = experiment: Potency index, ratio of cisplatin IC50 to compound IC50 for antiproliferative activity in cisplatin resistant human J82 cells assessed as reduction in cell viability incubated for 72 hrs by MTT assay; format: functional; method in brief: as §2
# A2780 [7] = experiment: Antiproliferative activity against human A2780 cells assessed as reduction in cell viability incubated for 24 hrs by MTT assay; format: functional, cell-based; settings: A2780, 24 h; method in brief: as §1
# A2780 [8] = experiment: Cell cycle arrest in human A2780 cells assessed as accumulation at G1 phase at 10 uM incubated for 24 hrs by propidium iodide staining based flow cytometry (reference value: 61.8%); format: functional
# Method in brief: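 After 24 h exposure, cells washed in ice-cold PBS. About 2 million cells fixed in cold 70% ethanol at −20 °C for at least 24 h. Stained with 0.1% Triton X-100, 200 µg/ml RNase A and 20 µg/ml propidium iodide in PBS, 15 min at 37 °C in the dark. DNA content read by flow cytometry with doublet discrimination. Medium as untreated control, paclitaxel as G2/M control. Three independent experiments.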
# A2780 [9] = experiment: Induction of apoptosis in human A2780 cells assessed as accumulation in subG1 phase at 1 uM incubated for 24 hrs by propidium iodide staining based flow cytometry (reference value: 10%); format: functional
# Method in brief: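 Cells plated in 24-well plates (about 100,000/well) for one day, then treated 24 h. Where used, caspase inhibitor Q-VD-OPh (20 µM) was added 1 h before. Cells lysed in hypotonic buffer (0.1% sodium citrate, 0.1% Triton X-100, 100 µg/ml propidium iodide) overnight at 4 °C in the dark. Sub-G1 fraction read by flow cytometry. Medium control, cisplatin positive control.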
# A2780cisR [10] = experiment: Induction of apoptosis in human A2780cisR cells assessed as depolarization of mitochondrial membrane potential incubated for 1 hr by TMRE staining based flow cytometry; format: functional, cell-based
# Method in brief: (§3)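 Cells seeded overnight; complete medium swapped for FBS-free medium just before treatment to avoid TMRE ester cleavage. Exposure to PXA for 1 h, 2 h or 24 h. TMRE staining 20 min, cells collected by trypsinisation, ΔΨm read by flow cytometry. Medium served as negative control, 20 µM CCCP as positive control. Mean ± SEM reported.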
# J82 [11] = experiment: Induction of apoptosis in cisplatin resistant human J82 cells assessed as mitochondrial membrane potential at 1 uM incubated for 2 hrs by hoechst 33342 staining based fluorescence microscopy; format: functional, cell-based
# Method in brief: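 J82CisR cells exposed 2 h, then labelled with TMRE and Hoechst 33342 for 20 min. TMRE signal imaged on a high-content fluorescence imaging platform. Untreated medium control and 20 µM CCCP positive control.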
# A2780 [12] = experiment: Induction of apoptosis in human A2780 cells assessed as increase in activation of caspase 3/7 at 10 uM incubated for 24 hrs by hoechst 33342 staining based fluorescence microscopy (reference value: 1.4%); format: functional
# J82 [13] = experiment: Induction of apoptosis in cisplatin resistant human J82 cells assessed as increase in activation of caspase 3/7 at 30 uM incubated for 24 hrs by hoechst 33342 staining based fluorescence microscopy (reference value: 0.5%); format: functional
# A2780cisR [14] = experiment: Induction of apoptosis in human A2780cisR cells assessed as increase in caspase 3 cleavage at 5 uM incubated for 24 hrs by proteome profiler analysis; format: functional, cell-based
# Method in brief: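 A2780 and A2780CisR cells treated 24 h with 5 µM PXA; apoptosis-related proteins profiled with a human apoptosis antibody array following kit instructions.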
# A2780cisR [15] = experiment: Induction of apoptosis in human A2780cisR cells assessed as plasma membrane damage at 1 to 10 uM incubated for 24 hrs by propidium iodide staining based flow cytometry; format: functional, cell-based
# Method in brief: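 Cells exposed to PXA for 24 h, trypsinised, pelleted at 4 °C, stained with 100 µg/ml propidium iodide, diluted in sheath fluid and read by flow cytometry. Positive control was 0.2% Triton X-100 (20 min). Three experiments, mean ± SEM.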
# A2780 [16] = experiment: Reduction of H2O2-induced ROS generation in human A2780 cells at 316 nM incubated for 18 hrs by H2DCFDA staining based flow cytometry; format: functional, cell-based
# Method in brief: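 Cells plated overnight in growth medium (approx. 150,000 cells/well), exposed to compound for 18 h. Then washed with PBS and moved to phenol red-free RPMI-1640 without FBS or antibiotics. Loaded with 10 µM H2DCF-DA, 30 min, 37 °C, dark. One aliquot then given 250 µM H2O2 for 1 h at 37 °C in the dark. DCF fluorescence read by flow cytometry; three independent experiments.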
# J82 [17] = experiment: Ratio of IC50 for antiproliferative activity in human J82 cells to cisplatin-resistant human J82 cells assessed as reduction of cell viability incubated for 72 hrs by MTT assay; format: functional; method in brief: as §2
# A2780cisR [18] = experiment: Induction of apoptosis in human A2780cisR cells assessed as depolarization of mitochondrial membrane potential at 1 uM by TMRE staining based flow cytometry; format: functional, cell-based; settings: TDE = time-dependent effect; method in brief: as §3
# A2780cisR [19] = experiment: Induction of apoptosis in human A2780cisR cells assessed as decrease in mitochondrial membrane potential at 1 uM incubated for 24 hrs by TMRE staining based flow cytometry; format: functional, cell-based; method in brief: as §3
smiles,measurement,setting,value
CC(=O)OC[C@]12Oc3c(-c4ccc(O)c5c4O[C@@]4(COC(C)=O)C(=C(O)C[C@@H](C)[C@H]4OC(C)=O)C5=O)ccc(O)c3C(=O)C1=C(O)C[C@@H](C)[C@H]2OC(C)=O [PHOMOXANTHONE A],IC50,A2780 [1]; read-out: IC50,0.58 µM
same,IC50,A2780 [1]; read-out: pIC50 (converted),0.575 µM
same,IC50,MDA-MB-231,3.7 µM
same,IC50,KYSE-510 [2],0.76 µM
same,IC50,J82 [3],3.23 µM
same,IC50,HCT-116,1.82 µM
same,Ratio IC50,A2780cisR [4],9
same,Ratio IC50,KYSE-510 [5],2 - 10
same,Ratio IC50,J82 [6],4
same,IC50,A2780 [7]; read-out: IC50,1.44 µM
same,IC50,A2780 [7]; read-out: pIC50 (converted),1.45 µM
same,Activity,A2780 [8],78.9%
same,Activity,A2780 [9],42%
same,Activity,A2780cisR [10],Dose-dependent effect
same,IC50,A2780cisR [10],1.25 µM
same,Activity,J82 [11],inactive
same,Activity,A2780 [12],83%
same,Activity,J82 [13],90%
same,Activity,A2780cisR [14],Active
same,Activity,A2780cisR [15],inactive
same,inhibition,A2780 [16],inactive
same,Ratio IC50,J82 [17],1.6
same,Activity,A2780cisR [18],Tde
same,Activity,A2780cisR [19],Active
